Activity calls are given as the source filed them. The rule behind the calls is not given here.
System: not listed separately
Test: Inhibition of chymotrypsin-like activity of human 20s proteasome beta5 subunit in human erythrocyte assessed as hydrolysis of Ac-WLA-AMC fluorogenic substrate
Details: not given

SMILES	IC50
CC(NC(=O)[C@H](CCc1ccccc1)NC(=O)[C@@H](NC(=O)c1ccc(OCc2ccccc2)cc1)[C@@H](C)O)c1ccccc1 (stereo partly specified)	> 100 µM
COC[C@H](NC(=O)Cc1cccc(OCc2ccccc2)c1)C(=O)N[C@@H](CCc1ccccc1)C(=O)NCc1ccc(C)cc1	0.074 µM
C[C@@H](O)[C@H](NC(=O)c1ccc(OCc2ccccc2)cc1)C(=O)N[C@@H](CCc1ccccc1)C(=O)NCCc1cccs1	3.2 µM

System: not listed separately
Test: (§1) Inhibition of TNF-alpha-induced NF-kappaB activation in human HEK293 cells after 3 hrs by luciferase reporter gene assay
Type: cell-based
Details: HEK293, 3 h
How it was run: (§2)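 NF-κB-luciferase reporter in HEK293 cells (10,000 per well). Cells were pre-incubated with compound for 1 h, then stimulated with 10 ng/ml TNF-α for 3 h with compound still present. IC50 and percentage inhibition were reported as means of at least three independent experiments.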

SMILES	IC50
CC(NC(=O)[C@H](CCc1ccccc1)NC(=O)[C@@H](NC(=O)c1ccc(OCc2ccccc2)cc1)[C@@H](C)O)c1ccccc1 (stereo partly specified)	> 50 µM
COC[C@H](NC(=O)Cc1cccc(OCc2ccccc2)c1)C(=O)N[C@@H](CCc1ccccc1)C(=O)NCc1ccc(C)cc1	0.34 µM
C[C@@H](O)[C@H](NC(=O)c1ccc(OCc2ccccc2)cc1)C(=O)N[C@@H](CCc1ccccc1)C(=O)NCCc1cccs1	> 50 µM

System: HEK293
Test: as §1
Type: cell-based
Parameters: concentration or dose not given beside the values
Details: dose or concentration not given here
How it was run: as §2

SMILES	inhibition
COC[C@H](NC(=O)Cc1cccc(OCc2ccccc2)c1)C(=O)N[C@@H](CCc1ccccc1)C(=O)NCc1ccc(C)cc1	78%

System: not listed separately
Test: Cytotoxicity against human Calu6 cells assessed as cellular ATP level after 72 hrs by luminescence-based ATPlite assay
Type: cell-based, Calu-6
Details: read-out: LC50
How it was run: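 Calu6 cells, 2000 per well, incubated with compound for 72 h. Viability read as cellular ATP by luminescence (ATPlite). Values are means of at least three independent experiments.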

SMILES	CC50 at 72 h
CC(NC(=O)[C@H](CCc1ccccc1)NC(=O)[C@@H](NC(=O)c1ccc(OCc2ccccc2)cc1)[C@@H](C)O)c1ccccc1 (stereo partly specified)	9 µM
COC[C@H](NC(=O)Cc1cccc(OCc2ccccc2)c1)C(=O)N[C@@H](CCc1ccccc1)C(=O)NCc1ccc(C)cc1	0.22 µM
C[C@@H](O)[C@H](NC(=O)c1ccc(OCc2ccccc2)cc1)C(=O)N[C@@H](CCc1ccccc1)C(=O)NCCc1cccs1	> 25 µM

System: not listed separately
Test: Inhibition of chymotrypsin-like activity of human 20s proteasome beta-1 subunit in human erythrocyte assessed as hydrolysis of Ac-WLA-AMC fluorogenic substrate
Details: not given

SMILES	IC50
CC(NC(=O)[C@H](CCc1ccccc1)NC(=O)[C@@H](NC(=O)c1ccc(OCc2ccccc2)cc1)[C@@H](C)O)c1ccccc1 (stereo partly specified)	> 20 µM
COC[C@H](NC(=O)Cc1cccc(OCc2ccccc2)c1)C(=O)N[C@@H](CCc1ccccc1)C(=O)NCc1ccc(C)cc1	> 20 µM
C[C@@H](O)[C@H](NC(=O)c1ccc(OCc2ccccc2)cc1)C(=O)N[C@@H](CCc1ccccc1)C(=O)NCCc1cccs1	> 20 µM

System: not listed separately
Test: Inhibition of chymotrypsin-like activity of human 20s proteasome beta2 subunit in human erythrocyte assessed as hydrolysis of Ac-WLA-AMC fluorogenic substrate
Details: not given

SMILES	IC50
CC(NC(=O)[C@H](CCc1ccccc1)NC(=O)[C@@H](NC(=O)c1ccc(OCc2ccccc2)cc1)[C@@H](C)O)c1ccccc1 (stereo partly specified)	> 20 µM
COC[C@H](NC(=O)Cc1cccc(OCc2ccccc2)c1)C(=O)N[C@@H](CCc1ccccc1)C(=O)NCc1ccc(C)cc1	> 20 µM
C[C@@H](O)[C@H](NC(=O)c1ccc(OCc2ccccc2)cc1)C(=O)N[C@@H](CCc1ccccc1)C(=O)NCCc1cccs1	> 20 µM

Biological target: Cathepsin B (Homo sapiens) (UniProt P07858)
Test: Inhibition of human cathepsin B at 100uM
Details: not given

SMILES	inhibition
CC(NC(=O)[C@H](CCc1ccccc1)NC(=O)[C@@H](NC(=O)c1ccc(OCc2ccccc2)cc1)[C@@H](C)O)c1ccccc1 (stereo partly specified)	Active
COC[C@H](NC(=O)Cc1cccc(OCc2ccccc2)c1)C(=O)N[C@@H](CCc1ccccc1)C(=O)NCc1ccc(C)cc1	Active
C[C@@H](O)[C@H](NC(=O)c1ccc(OCc2ccccc2)cc1)C(=O)N[C@@H](CCc1ccccc1)C(=O)NCCc1cccs1	Active

Biological target: Procathepsin L (Homo sapiens) (UniProt P07711)
Test: Inhibition of human cathepsin L at 100uM
Details: not given

Sequence of Procathepsin L (Homo sapiens) (P07711 114-333 limits assumed): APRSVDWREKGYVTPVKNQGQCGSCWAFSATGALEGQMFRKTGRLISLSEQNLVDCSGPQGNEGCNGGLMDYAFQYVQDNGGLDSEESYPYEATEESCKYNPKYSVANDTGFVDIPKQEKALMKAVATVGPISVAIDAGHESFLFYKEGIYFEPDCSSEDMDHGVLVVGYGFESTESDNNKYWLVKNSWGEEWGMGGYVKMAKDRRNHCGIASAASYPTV

SMILES	inhibition
CC(NC(=O)[C@H](CCc1ccccc1)NC(=O)[C@@H](NC(=O)c1ccc(OCc2ccccc2)cc1)[C@@H](C)O)c1ccccc1 (stereo partly specified)	Active
COC[C@H](NC(=O)Cc1cccc(OCc2ccccc2)c1)C(=O)N[C@@H](CCc1ccccc1)C(=O)NCc1ccc(C)cc1	Active
C[C@@H](O)[C@H](NC(=O)c1ccc(OCc2ccccc2)cc1)C(=O)N[C@@H](CCc1ccccc1)C(=O)NCCc1cccs1	Active

Biological target: T1, Coagulation factor XII (Homo sapiens) (UniProt P00748)
T1 sequence (whole entry): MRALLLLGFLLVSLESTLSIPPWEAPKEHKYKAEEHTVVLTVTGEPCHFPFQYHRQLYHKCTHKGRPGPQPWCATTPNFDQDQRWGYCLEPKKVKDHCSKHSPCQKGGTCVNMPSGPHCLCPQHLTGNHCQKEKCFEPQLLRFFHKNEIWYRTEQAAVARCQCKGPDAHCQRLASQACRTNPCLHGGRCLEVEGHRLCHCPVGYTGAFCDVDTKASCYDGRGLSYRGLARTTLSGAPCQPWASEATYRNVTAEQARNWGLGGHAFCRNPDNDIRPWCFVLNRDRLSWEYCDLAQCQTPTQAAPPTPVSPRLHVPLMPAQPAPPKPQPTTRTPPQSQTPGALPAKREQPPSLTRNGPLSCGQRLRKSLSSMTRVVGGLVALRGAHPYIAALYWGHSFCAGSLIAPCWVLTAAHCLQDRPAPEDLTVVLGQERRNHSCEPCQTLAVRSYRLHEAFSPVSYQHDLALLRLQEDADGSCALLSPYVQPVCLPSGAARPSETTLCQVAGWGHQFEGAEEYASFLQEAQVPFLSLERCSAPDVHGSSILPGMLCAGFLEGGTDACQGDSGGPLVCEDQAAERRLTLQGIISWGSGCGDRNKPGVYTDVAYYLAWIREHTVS
Test: Inhibition of human coagulation factor beta 12a at 100 uM
Details: not given

SMILES	inhibition
CC(NC(=O)[C@H](CCc1ccccc1)NC(=O)[C@@H](NC(=O)c1ccc(OCc2ccccc2)cc1)[C@@H](C)O)c1ccccc1 (stereo partly specified)	Active
COC[C@H](NC(=O)Cc1cccc(OCc2ccccc2)c1)C(=O)N[C@@H](CCc1ccccc1)C(=O)NCc1ccc(C)cc1	Active
C[C@@H](O)[C@H](NC(=O)c1ccc(OCc2ccccc2)cc1)C(=O)N[C@@H](CCc1ccccc1)C(=O)NCCc1cccs1	Active

Organism: Homo sapiens
Test: Inhibition of human chymotrypsin at 100 uM
Details: not given

SMILES	inhibition
CC(NC(=O)[C@H](CCc1ccccc1)NC(=O)[C@@H](NC(=O)c1ccc(OCc2ccccc2)cc1)[C@@H](C)O)c1ccccc1 (stereo partly specified)	Active
COC[C@H](NC(=O)Cc1cccc(OCc2ccccc2)c1)C(=O)N[C@@H](CCc1ccccc1)C(=O)NCc1ccc(C)cc1	Active
C[C@@H](O)[C@H](NC(=O)c1ccc(OCc2ccccc2)cc1)C(=O)N[C@@H](CCc1ccccc1)C(=O)NCCc1cccs1	Active

Organism: Homo sapiens
Test: Inhibition of human elastase at 100 uM
Details: not given

SMILES	inhibition
CC(NC(=O)[C@H](CCc1ccccc1)NC(=O)[C@@H](NC(=O)c1ccc(OCc2ccccc2)cc1)[C@@H](C)O)c1ccccc1 (stereo partly specified)	Active
COC[C@H](NC(=O)Cc1cccc(OCc2ccccc2)c1)C(=O)N[C@@H](CCc1ccccc1)C(=O)NCc1ccc(C)cc1	Active
C[C@@H](O)[C@H](NC(=O)c1ccc(OCc2ccccc2)cc1)C(=O)N[C@@H](CCc1ccccc1)C(=O)NCCc1cccs1	Active

Biological target: Plasminogen (Homo sapiens) (UniProt P00747)
Test: Inhibition of human plasmin at 100 uM
Details: not given

Sequence of Plasminogen (Homo sapiens) (P00747 97-580 limits assumed): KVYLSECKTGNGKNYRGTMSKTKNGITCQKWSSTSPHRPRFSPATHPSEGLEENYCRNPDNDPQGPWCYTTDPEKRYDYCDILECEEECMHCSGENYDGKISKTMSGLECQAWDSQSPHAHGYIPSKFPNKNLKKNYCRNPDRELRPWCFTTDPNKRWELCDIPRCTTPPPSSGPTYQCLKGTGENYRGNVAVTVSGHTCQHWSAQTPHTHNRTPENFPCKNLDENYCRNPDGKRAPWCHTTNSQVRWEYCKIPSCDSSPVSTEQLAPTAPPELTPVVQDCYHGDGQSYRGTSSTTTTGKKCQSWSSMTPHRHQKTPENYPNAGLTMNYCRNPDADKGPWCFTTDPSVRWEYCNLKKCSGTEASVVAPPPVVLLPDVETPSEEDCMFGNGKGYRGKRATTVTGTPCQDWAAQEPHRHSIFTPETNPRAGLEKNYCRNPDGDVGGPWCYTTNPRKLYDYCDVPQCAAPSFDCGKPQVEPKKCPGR
Sequence of Plasminogen (Homo sapiens) (P00747 581-810 limits assumed): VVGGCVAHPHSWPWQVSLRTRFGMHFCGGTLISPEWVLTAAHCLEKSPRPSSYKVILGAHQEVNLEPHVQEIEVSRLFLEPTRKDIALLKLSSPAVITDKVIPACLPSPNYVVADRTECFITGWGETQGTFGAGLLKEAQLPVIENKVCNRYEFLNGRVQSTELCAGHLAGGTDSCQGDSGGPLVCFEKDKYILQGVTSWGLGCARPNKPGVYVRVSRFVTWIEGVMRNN

SMILES	inhibition
CC(NC(=O)[C@H](CCc1ccccc1)NC(=O)[C@@H](NC(=O)c1ccc(OCc2ccccc2)cc1)[C@@H](C)O)c1ccccc1 (stereo partly specified)	Active
COC[C@H](NC(=O)Cc1cccc(OCc2ccccc2)c1)C(=O)N[C@@H](CCc1ccccc1)C(=O)NCc1ccc(C)cc1	Active
C[C@@H](O)[C@H](NC(=O)c1ccc(OCc2ccccc2)cc1)C(=O)N[C@@H](CCc1ccccc1)C(=O)NCCc1cccs1	Active

Biological target: Prothrombin (Homo sapiens) (UniProt P00734)
Test: Inhibition of human thrombin at 100 uM
Details: not given

SMILES	inhibition
CC(NC(=O)[C@H](CCc1ccccc1)NC(=O)[C@@H](NC(=O)c1ccc(OCc2ccccc2)cc1)[C@@H](C)O)c1ccccc1 (stereo partly specified)	Active
COC[C@H](NC(=O)Cc1cccc(OCc2ccccc2)c1)C(=O)N[C@@H](CCc1ccccc1)C(=O)NCc1ccc(C)cc1	Active
C[C@@H](O)[C@H](NC(=O)c1ccc(OCc2ccccc2)cc1)C(=O)N[C@@H](CCc1ccccc1)C(=O)NCCc1cccs1	Active

Biological target: Tissue-type plasminogen activator (Homo sapiens) (UniProt P00750)
Test: Inhibition of tissue plasminogen activator at 100 uM
Details: not given

Sequence of Tissue-type plasminogen activator (Homo sapiens) (P00750 36-562 limits assumed): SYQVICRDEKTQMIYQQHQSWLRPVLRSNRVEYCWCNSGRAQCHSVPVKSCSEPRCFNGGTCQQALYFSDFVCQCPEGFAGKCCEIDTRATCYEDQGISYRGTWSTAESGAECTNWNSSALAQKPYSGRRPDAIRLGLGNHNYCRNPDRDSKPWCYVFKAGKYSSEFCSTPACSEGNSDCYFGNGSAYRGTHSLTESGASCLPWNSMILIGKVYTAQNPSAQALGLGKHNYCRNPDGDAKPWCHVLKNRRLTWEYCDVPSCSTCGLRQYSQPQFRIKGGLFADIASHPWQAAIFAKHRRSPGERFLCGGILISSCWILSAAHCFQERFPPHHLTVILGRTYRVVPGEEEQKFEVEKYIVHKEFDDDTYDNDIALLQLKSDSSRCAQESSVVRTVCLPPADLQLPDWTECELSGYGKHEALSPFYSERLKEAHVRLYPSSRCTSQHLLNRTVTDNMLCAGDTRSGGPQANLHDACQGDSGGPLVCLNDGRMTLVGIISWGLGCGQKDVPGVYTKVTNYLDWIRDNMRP

SMILES	inhibition
CC(NC(=O)[C@H](CCc1ccccc1)NC(=O)[C@@H](NC(=O)c1ccc(OCc2ccccc2)cc1)[C@@H](C)O)c1ccccc1 (stereo partly specified)	Active
COC[C@H](NC(=O)Cc1cccc(OCc2ccccc2)c1)C(=O)N[C@@H](CCc1ccccc1)C(=O)NCc1ccc(C)cc1	Active
C[C@@H](O)[C@H](NC(=O)c1ccc(OCc2ccccc2)cc1)C(=O)N[C@@H](CCc1ccccc1)C(=O)NCCc1cccs1	Active

Biological target: Trypsin (Homo sapiens) (UniProt P07477+P07478+P35030)
Test: Inhibition of human trypsin at 100 uM
Type: protein assay
Details: not given

SMILES	inhibition
CC(NC(=O)[C@H](CCc1ccccc1)NC(=O)[C@@H](NC(=O)c1ccc(OCc2ccccc2)cc1)[C@@H](C)O)c1ccccc1 (stereo partly specified)	Active
COC[C@H](NC(=O)Cc1cccc(OCc2ccccc2)c1)C(=O)N[C@@H](CCc1ccccc1)C(=O)NCc1ccc(C)cc1	Active
C[C@@H](O)[C@H](NC(=O)c1ccc(OCc2ccccc2)cc1)C(=O)N[C@@H](CCc1ccccc1)C(=O)NCCc1cccs1	Active

Biological target: T2, Calpain-1 catalytic subunit (Homo sapiens) (UniProt P07384)
T2 sequence (whole entry): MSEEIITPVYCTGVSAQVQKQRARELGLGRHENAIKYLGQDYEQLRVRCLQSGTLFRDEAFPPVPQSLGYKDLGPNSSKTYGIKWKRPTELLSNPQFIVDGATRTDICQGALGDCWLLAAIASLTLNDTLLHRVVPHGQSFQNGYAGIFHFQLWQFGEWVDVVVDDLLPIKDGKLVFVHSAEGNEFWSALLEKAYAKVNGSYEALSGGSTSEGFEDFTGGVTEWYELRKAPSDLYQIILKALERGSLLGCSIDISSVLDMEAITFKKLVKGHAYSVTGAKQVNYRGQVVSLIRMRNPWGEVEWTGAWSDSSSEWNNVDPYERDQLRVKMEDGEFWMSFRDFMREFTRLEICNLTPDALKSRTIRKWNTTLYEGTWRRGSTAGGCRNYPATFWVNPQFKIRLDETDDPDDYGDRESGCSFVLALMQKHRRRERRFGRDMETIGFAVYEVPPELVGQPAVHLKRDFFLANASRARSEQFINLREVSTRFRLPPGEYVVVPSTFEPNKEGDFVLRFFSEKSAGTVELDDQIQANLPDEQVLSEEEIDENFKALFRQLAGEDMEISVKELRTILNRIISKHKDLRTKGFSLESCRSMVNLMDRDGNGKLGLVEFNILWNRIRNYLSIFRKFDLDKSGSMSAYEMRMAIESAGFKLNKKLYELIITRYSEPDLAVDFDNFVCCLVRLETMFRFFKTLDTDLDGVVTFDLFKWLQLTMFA
Test: Inhibition of human calpain 1 at 100 uM
Details: not given

SMILES	inhibition
CC(NC(=O)[C@H](CCc1ccccc1)NC(=O)[C@@H](NC(=O)c1ccc(OCc2ccccc2)cc1)[C@@H](C)O)c1ccccc1 (stereo partly specified)	Active
COC[C@H](NC(=O)Cc1cccc(OCc2ccccc2)c1)C(=O)N[C@@H](CCc1ccccc1)C(=O)NCc1ccc(C)cc1	Active
C[C@@H](O)[C@H](NC(=O)c1ccc(OCc2ccccc2)cc1)C(=O)N[C@@H](CCc1ccccc1)C(=O)NCCc1cccs1	Active

Source: ChEMBL document CHEMBL1268915, “Optimization of a series of dipeptides with a P3 threonine residue as non-covalent inhibitors of the chymotrypsin-like activity of the human 20S proteasome” (Bioorg Med Chem Lett, 2010)
